From PubChem
Hits are enriched below; roughly 2.7% of the tested compounds scored in any of these assays.
SIRT5 inh: sirtuin-5 (human) deacylase inhibition; inhibition, % at 15 µM; AID 652115; Purified SirT5, succinyl-peptide AMC, trypsin-coupled fluorescence; actives 1.1% (n = 330,000); in the data active = inhibition above about 15%
DENV2 CPE rescue: protects cells from dengue virus 2 cytopathic effect; DENV2-infected cells, cytopathic effect rescue, plate reader; CPE inhibition, % at 9.99 µM; actives 1.7% (n = 350,000); AID 651640; in the data active = CPE inhibition above about 20%, passing the limit was not always enough; tested in BHK-21 cells
CaV13 ICDI inh: Primary screen for inhibitors of IQ motif and Ca2+-dependent inactivation inhibitor domain binding in CACNA1D, Förster resonance energy transfer in living cells, …; HEK cells, CFP/YFP FRET ICDI-IQ, plate reader, 10 min; percent FRET-ratio fall versus neutral wells; inhibition, % at 12.3 µM; actives 0.098% (n = 340,000); AID 743397;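 active = mean replicate inhibition of at least 30% and at least 1% of replicates passing that level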
AF4-AF9 inh: MLL-AF4/AF9 protein interaction inhibition; inhibition, % at 10 µM; P42568; actives 0.47% (n = 350,000); AlphaScreen, biotin-AF4 peptide binding to FLAG-AF9;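 active = every replicate reaching a set inhibition limit, whatever the replicate mean, cut at about 25% in these data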
Target sequence (P42568 whole entry, looked up): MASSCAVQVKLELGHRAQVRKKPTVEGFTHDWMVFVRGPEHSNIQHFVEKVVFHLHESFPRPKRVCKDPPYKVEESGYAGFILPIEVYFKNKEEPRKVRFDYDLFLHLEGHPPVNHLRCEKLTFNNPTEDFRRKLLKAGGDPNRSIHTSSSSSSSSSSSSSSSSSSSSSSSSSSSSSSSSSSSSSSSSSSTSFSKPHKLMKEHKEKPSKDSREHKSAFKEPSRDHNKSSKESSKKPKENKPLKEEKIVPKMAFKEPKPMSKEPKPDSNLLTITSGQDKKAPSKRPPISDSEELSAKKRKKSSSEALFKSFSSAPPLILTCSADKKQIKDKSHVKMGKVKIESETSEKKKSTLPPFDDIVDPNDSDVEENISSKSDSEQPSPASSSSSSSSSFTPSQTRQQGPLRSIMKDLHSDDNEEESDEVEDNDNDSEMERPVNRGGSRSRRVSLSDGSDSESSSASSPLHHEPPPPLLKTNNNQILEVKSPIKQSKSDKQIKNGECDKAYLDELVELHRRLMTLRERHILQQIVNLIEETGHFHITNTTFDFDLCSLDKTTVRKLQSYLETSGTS
S100A4 inh HTS: blocks human S100A4 binding to myosin IIA peptide. S100A4/TAMRA-MyoIIA peptide fluorescence polarization. AID 652163. actives 0.14% (n = 360,000). P26447. inhibition, % at 10.7 µM;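 active = mean inhibition of at least 70% across replicates, with every replicate also reaching that level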
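Test system: S100A4 monomer protein. Medium: HEPES buffer with Ca2+, pH 7.2. Reagent: fluorescent myosin IIA peptide, 5 nM. Compound dosing: single-point compound testing. Timing: 5 min between mix addition and reading. Benchmarks: DMSO neutral and TFP positive wells.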
Numbers stand for hits; n = inactive; u = inconclusive; x = no result shown; ! = not confirmed by another sample.

SMILES | SIRT5 inh | DENV2 CPE rescue | CaV13 ICDI inh | AF4-AF9 inh | S100A4 inh HTS
CCCNC(=O)N1[C@H](CO)[C@H](c2ccccc2-c2ccccc2)[C@@H]1C#N | n | 109 | x | n | n
Cc1cc(C)c(NC(=S)N(Cc2cccnc2)Cc2ccco2)c(C)c1 | n | 49 | n | n | n
O=c1[nH]c(=O)n2c(c1-c1ccccc1)OC(CBr)C2 (configuration not stated) | n | 75.0 | n | n | n
c1c[nH]c(CN2CCN(Cc3ncc[nH]3)CC2)n1 | n | n | n | 28 | n
Cc1cccc(S(=O)(=O)N2CC[C@@H]3[C@H](CO)Nc4ccc(C#Cc5ccc(F)cc5)cc4[C@@H]32)c1 | n | n | x | n | 97
Cc1ccc2c(COC(=O)CNC(=O)c3ccccc3)cc(=O)oc2c1 | n | 118 | n | n | n
CC(C)NC(=O)N[C@@H]1CC[C@@H](CCNC(=O)C2CCC2)O[C@H]1CO | n | n | x | n | n
CNCCCC1c2ccccc2C=Cc2ccccc21 | n | 26 | n | n | n
COc1ccc([C@@H]2[C@@H](C)N(c3ccccc3)c3ccccc3C(=O)N2Cc2ccccc2)cc1 | x | 85.8 | n | n | n
COCCNC(=O)C1CCC(CNS(=O)(=O)c2ccc(F)cc2)CC1 (configuration not stated) | n | 34 | n | n | n
O=C(NNc1ccccc1C(F)(F)F)c1sccc1Br | 20.3 | n | n | n | n
C[C@@H]1CCCCO[C@H](CN(C)C(=O)CCCN(C)C)[C@@H](C)CN([C@H](C)CO)C(=O)c2cc(NC(=O)c3ccccc3)ccc2O1 | n | n | x | n | n
C[C@@H]1CN([C@@H](C)CO)C(=O)c2cc(NC(=O)c3ccncc3)ccc2O[C@@H](C)CCCCO[C@@H]1CN(C)C | n | n | x | n | n
COc1ccc(NC(=O)N(C)C[C@@H]2Oc3ncc(C#CC(C)C)cc3C(=O)N([C@@H](C)CO)C[C@@H]2C)cc1 | n | 53 | x | n | n
CN1C(=O)c2cc(NC(=O)c3ccc(F)c(F)c3)ccc2OC[C@H]2O[C@H](CC(=O)N3CCCCC3)CC[C@H]21 | n | n | x | n | n
CCS(=O)(=O)Nc1ccc2c(c1)C(=O)N(C)[C@@H]1CC[C@H](CC(=O)N3CCOCC3)O[C@@H]1CO2 | n | n | x | n | n
C[C@@H]1CCCCO[C@@H](CN(C)S(=O)(=O)c2cn(C)cn2)[C@@H](C)CN([C@H](C)CO)C(=O)c2cc(NS(=O)(=O)c3ccc(Cl)cc3)ccc2O1 | n | 37 | x | n | 103
C[C@@H]1CN([C@@H](C)CO)C(=O)c2cc(NS(=O)(=O)c3cn(C)cn3)ccc2O[C@H]1CN(C)C(=O)NC1CCCCC1 | n | 45 | x | n | n
O=C(c1cccc(F)c1)N1CCCCN2[C@H](CO)[C@H](c3ccc(C#CC4(O)CCCC4)cc3)[C@@H]2C1 | n | n | x | n | n
CC(=O)N(C)C[C@H]1Oc2ncc(C#CCc3ccccc3)cc2C(=O)N([C@H](C)CO)C[C@H]1C | n | n | x | n | n
COc1ccc(S(=O)(=O)Nc2ccc3c(c2)C(=O)N([C@@H](C)CO)C[C@@H](C)[C@H](CN(C)C(=O)Cc2ccccc2)OCCCC[C@@H](C)O3)cc1 | n | n | x | n | n
CCNC(=O)C[C@H]1CC[C@@H]2[C@H](COC[C@H](O)CN2C(=O)Nc2ccc3c(c2)OCO3)O1 | n | n | x | n | n
CNC[C@H]1Oc2c(N)cccc2C(=O)N([C@H](C)CO)C[C@@H]1C | 3.0 | n | x | n | n
COc1ccc2c(c1)CC/C(=C/c1ccccn1)C2=O | n | n | n | n | n
O=C(NC1CCCC1)N1CCCCN2[C@@H](CO)[C@@H](c3ccc(-c4cccnc4)cc3)[C@@H]2C1 | n | n | x | n | 98
SMILES | SIRT5 inh | DENV2 CPE rescue | CaV13 ICDI inh | AF4-AF9 inh | S100A4 inh HTS
COc1ccccc1-c1nnc2sc(-c3ccc(N(C)C)cc3)nn12 | n | 42 | n | n | n
CC(C(=O)N1CCCC1)N1CCN(c2ccccc2O)CC1 (configuration not stated) | n | n | n | n | n
COc1cccc(NC(=O)N2[C@@H]3CNC[C@H]2C3c2ccc(-c3cccnc3)cc2)c1 (some centres not stated) | n | 22! | x | n | n
COc1ccccc1OCc1nc(C#N)c(NCCCn2ccnc2)o1 | n | n | n | n | n
O=C(C[C@@H]1C[C@H]2c3cc(NC(=O)C4CCC4)ccc3O[C@H]2[C@H](CO)O1)NC1CCCC1 | n | n | x | n | n
COc1ccc2c3c(n(C)c2c1)[C@H](CO)NCC31CN(C(C)=O)C1 | x | u | x | n | x
O=C(CN1CCOCC1)N1CCCCN2[C@H](C1)[C@H](c1ccc(C#Cc3ccccc3F)cc1)[C@@H]2CO | n | 43 | x | n | n
C[C@@H]1CN([C@@H](C)CO)C(=O)c2cccc(NC(=O)c3cnccn3)c2O[C@@H]1CN(C)Cc1ccc(C(F)(F)F)cc1 | n | 22 | x | n | n
Cc1noc(C)c1NC(=O)N(C)C[C@H]1Oc2ccc(NC(=O)CCCN(C)C)cc2CC(=O)N([C@@H](C)CO)C[C@@H]1C | n | n | x | 31 | n
COc1ccc(NC(=O)Nc2cccc3c2O[C@@H](CN(C)Cc2ccc(Oc4ccccc4)cc2)[C@H](C)CN([C@@H](C)CO)C3=O)cc1 | 16.3 | n | x | n | n
Cc1cc(C(=O)Nc2cccc3c2O[C@H](CN(C)Cc2ccc(Oc4ccccc4)cc2)[C@@H](C)CN([C@H](C)CO)C3=O)n(C)n1 | 17 | n | x | n | n
O=C(c1ccccc1)N1[C@@H](CO)[C@@H](c2ccccc2)C12CN(Cc1nccs1)C2 | n | 25.3 | x | n | n
Cc1ccc(S(=O)(=O)N[C@@H]2CC[C@H](CCNS(=O)(=O)Cc3ccccc3)O[C@@H]2CO)cc1 | n | n | x | n | n
CO[C@@H]1CN(C)C(=O)c2ccc(NC(=O)NC(C)C)cc2OC[C@H](C)N(Cc2ccccn2)C[C@H]1C | n | x | x | n | n
C[C@@H]1CN([C@H](C)CO)C(=O)c2cc(-c3ccccc3)cnc2O[C@H]1CN(C)C(=O)c1ccccn1 | n | n | x | n | n
Cc1cc2cc(CNC(=O)Nc3ccc(Cl)c(Cl)c3)ccc2n1C | n | n | n | n | 80
CCC(=O)N1[C@H](C(=O)NC2CCCCC2)[C@@H](CO)[C@@H]2Cn3c(cccc3=O)[C@@H]21 | n | n | x | n | n
O=C(C[C@@H]1CC[C@@H]2[C@H](COC[C@@H](O)CN2Cc2cccc(-c3ccncc3)c2)O1)N1CCCCC1 | n | n | x | n | n
COc1ccc(NC(=O)N(C)C[C@@H]2Oc3ncc(C#CC(C)C)cc3C(=O)N([C@@H](C)CO)C[C@H]2C)cc1 | n | n | x | n | n
C[C@@H]1CN([C@H](C)CO)C(=O)CCCn2cc(nn2)CO[C@@H]1CN(C)S(=O)(=O)c1ccc(Oc2ccccc2)nc1 | n | n | x | n | n
CSCC[C@H](NC(=O)OC(C)(C)C)C(=O)N1CCC(C(=O)N[C@@H](C)C(=O)NCc2ccc(F)cc2)CC1 | n | 35.7 | x | n | n
